From PubChem
TbMetRS inhib: T. brucei MetRS inhibitors, primary screen, biochemical, luminescence. methionyl-tRNA synthetase (Trypanosoma brucei brucei). purified T. brucei MetRS, ATP depletion, Kinase-Glo luminescence. AID 624268, 2012. inhibition, % at 11.9 µM. 360,000 tested, 0.4% active;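 active = inhibition above a per-plate cutoff of the control wells' mean inhibition plus 3 SD, cut at about 5.5% in these data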;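 also: 0% = DMSO wells median and 100% = median of wells with control inhibitor compound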
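Test system: purified T. brucei MetRS enzyme. Also added: ATP, methionine and E. coli bulk tRNA substrates. Compound: 11.9 µM single point. Schedule: 15 min enzyme-compound preincubation, 2 h reaction, 10 min detection, 25 °C. Signal: luciferase luminescence of residual ATP, Kinase-Glo. Evaluation: percent inhibition versus plate control medians. Controls: DMSO wells, low control.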
NadD inh: inhibitors of S. aureus NadD, primary screen, biochemical, colorimetric, uHTS. Nicotinate-nucleotide adenylyltransferase NadD (Staphylococcus aureus N315). purified NadD enzyme, colorimetric absorbance read-out. inhibition, % at 20 µM. 360,000 tested, 0.78% active. AID 602399, 2012; in the data active = inhibition above about 26%
core dimer inh: inhibitors of HCV core protein dimerization, primary screen, biochemical, TR-FRET, high-throughput. inhibition, % at 5 µM. AID 1899, 2009. TR-FRET GST/Flag-core106 dimerization, 1536-well. 300,000 tested, 0.33% active;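 active = inhibition above the mean of all tested compounds plus 3 SD, set per screening campaign, cut at about 45% in these data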
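Material: Tagged HCV core106 pair (GST and Flag) | Amount: GST-core106 13.5 nM, Flag-core106 17 nM | Medium: KF-containing HEPES buffer, pH 7.45, DTT, CHAPS, BSA | Reagent: Eu donor and XL665 acceptor anti-tag antibodies | Schedule: 4 h at 22.5 °C | Technique: Time-resolved FRET, ex 340 nm, em 617 and 671 nm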
Rce1 inh: yeast Rce1p protease inhibitors, primary screen, biochemical, fluorescence, cell-free homogeneous. CAAX prenyl protease 2 (Saccharomyces cerevisiae (strain ATCC 204508 / S288c)), Q03530. yeast membranes, quenched prenylated peptide cleavage fluorescence. 290,000 tested, 0.27% active. calls only;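 active = fall in fluorescence gain of 50% or more versus controls, with final raw signal at or below 3038400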;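 also: plate controls were neutral control wells for no effect and wells lacking membranes for full effect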
Target sequence (Q03530 whole entry, looked up): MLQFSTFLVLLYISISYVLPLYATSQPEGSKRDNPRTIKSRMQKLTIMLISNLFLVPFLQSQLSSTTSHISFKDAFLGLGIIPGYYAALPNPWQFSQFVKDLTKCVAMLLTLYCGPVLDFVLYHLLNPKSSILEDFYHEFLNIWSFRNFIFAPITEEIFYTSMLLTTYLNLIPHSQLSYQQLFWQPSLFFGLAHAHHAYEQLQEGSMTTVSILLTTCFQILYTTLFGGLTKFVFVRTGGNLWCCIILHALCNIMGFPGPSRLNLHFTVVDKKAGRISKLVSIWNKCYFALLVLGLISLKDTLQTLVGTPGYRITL
Pemphigus Ab inh: inhibitors of pemphigus antibody binding to DSG3, primary screen, biochemical, bead-based, flow cytometry, scFv-GFP. Desmoglein-3 (Homo sapiens), P32926. DSG3-coupled beads, scFv-anti-DSG3-GFP binding; active compounds read low. binding (percent of control), % at 10 µM. 310,000 tested, 0.48% active;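 active = binding more than 3 SD below its plate's average and above zero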;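 also: hits lower antibody fragment binding to DSG3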
NadD conf: inhibitors of S. aureus NadD, confirmation, biochemical, colorimetric, single concentration | shares compounds with NadD inh | purified S. aureus NadD, colorimetric enzyme assay | inhibition, % at 20 µM | 2,000 tested, 13% active | AID 624309, 2012; in the data active = inhibition mostly above about 42%, no sharp cut-off; inactive = mostly below about 42%
* marks the source's active call; other numbers are inactive results; i = inactive; ? = inconclusive; . = no result given; + = active, no number. In the library only some 1.9% were active in any assay of this set; here they are far more common.

SMILES	TbMetRS inhib	NadD inh	core dimer inh	Rce1 inh	Pemphigus Ab inh	others
O=C(COc1ccccc1)NC1CCSc2ccccc21 (configuration not stated)	0	-2	9	i	97
Nc1ccc(S(=O)(=O)NC2(C(F)(F)F)NC(=O)N(c3ccccc3Cl)C2=O)cc1 (configuration not stated)	0	-1	0	i	124
O=C(Nc1nc(-c2cccc3ccccc23)cs1)c1ccc2c(c1)S(=O)(=O)c1ccccc1C2=O	-1	29	8	i	100
CCN1CCN(C(=O)c2cccc(OC3CCN(S(C)(=O)=O)CC3)c2)[C@@H](C)C1=O	0	0	1	i	102
O=C(/C=C/c1cccc([N+](=O)[O-])c1)NC(=S)Nc1cccc(NC(=O)c2ccccc2Cl)c1	0	29*	22	i	97	NadD conf=-5
Cc1ccc2nc(/C(C#N)=C/c3ccc(-c4cccc([N+](=O)[O-])c4)o3)[nH]c2c1	0	32*	2	.	107	NadD conf=9
Cc1cc(=O)n2[nH]c(-c3ccsc3-n3c(C)ccc3C)cc2n1	0	31*	38	i	95	NadD conf=16
Cc1ccc2cc(C#N)c(N3CCCC3)nc2c1C	-1	34*	7	.	103	NadD conf=2
COc1ccccc1-c1cc(C(=O)N/N=C/C=C/c2ccccc2[N+](=O)[O-])c2ccccc2n1	1	38*	14	i	.	NadD conf=30
CCOc1ccc(C=NNc2ccc(S(=O)(=O)Nc3ccccc3C(=O)O)cc2[N+](=O)[O-])cc1	0	34*	.	.	89*	NadD conf=76*
COc1ccc(CNC(=O)CC(C)S(=O)(=O)c2ccc3c(c2)NC(=O)CO3)cc1 (configuration not stated)	0	4	2	i	109
OC(CN1CCN(Cc2ccccc2)CC1)c1ccccc1 (configuration not stated)	0	-6	2	i	102
COc1ccc(C2=NN(C(=O)CSc3nc(=O)n4cccc(C)c4n3)C(c3ccc(C)cc3)C2)cc1 (configuration not stated)	0	36*	35	i	?	NadD conf=9
Cc1ccc(C)c(NC(=O)C(OC(=O)c2ccc(NC(=O)CC#N)cc2)c2ccccc2)c1 (configuration not stated)	0	37*	29	i	99	NadD conf=53*
COc1cc(NS(=O)(=O)c2ccc(N/C=C(\C#N)c3nc4cc(Cl)ccc4o3)cc2)nc(OC)n1	0	39*	30	i	129	NadD conf=38
COc1ccc(CN(C(=O)c2snc(C(N)=O)c2N)C(C(=O)NC(C)(C)C)c2ccco2)cc1 (configuration not stated)	0	-9	-3	i	95
CN1CCC(N(C)C(=O)c2cc(-c3ccccc3Cl)nc3ccccc23)CC1	0	-10	.	.	?
CC(=O)Nc1ccc(S(=O)(=O)/N=C2\SCCN2S(=O)(=O)c2ccc(NC(C)=O)cc2)cc1	-1	58*	-1	i	106	NadD conf=48
COc1ccc(/C=C(/CC(=O)NCc2ccc(Cl)cc2)c2nc3ccccc3s2)cc1	0	2	31	i	99
COc1ccc(/C=N/NC(=O)c2nc(Cl)c(Cl)c(N)c2Cl)cc1COc1ccccc1F	-1	30*	57*	i	105	NadD conf=7
Cc1ccc(NC(=S)/C(=C(\[O-])c2ccc(F)cc2)[n+]2ccccc2)cc1	0	1	5	i	99
O=C(COC(=O)c1cc(-c2ccco2)nc2ccccc12)NCc1ccc2c(c1)OCO2	0	43*	36	i	103	NadD conf=-4
Cc1cc(O)c(C(=O)/C=C/c2cccc([N+](=O)[O-])c2)c(=O)o1	0	35*	29	i	101	NadD conf=5
Cc1ccc(NC(=O)COc2ccc(/C=C3/SC(=Nc4ccccc4)N(Cc4cccnc4)C3=O)cc2)cc1	-1	40*	13	i	110	NadD conf=3
CCOC(=O)c1c(CSC(=N)N)n(-c2ccc(Br)cc2)c2cc(Br)c(OC(C)=O)cc12	0	3	.	.	123
SMILES	TbMetRS inhib	NadD inh	core dimer inh	Rce1 inh	Pemphigus Ab inh	others
C=CC1CN2CCC1CC2C(O)c1ccnc2ccc(OC)cc12 (configuration not stated)	-2	-2	.	.	99
S=c1[nH]nc(-c2cc(-c3ccsc3)n[nH]2)n1-c1cccc2ccccc12	4	32*	11	.	90	NadD conf=32
O=C(Nc1ccc(-c2csc(Nc3ccc(Cl)cc3)n2)cc1)c1cc([N+](=O)[O-])cc(C(F)(F)F)c1	0	43*	24	i	.	NadD conf=8
O=C(COC(=O)c1cc(=O)c2ccccc2o1)NC1CCCC1	-1	-1	-14	i	99
Cc1cccc(N=C2NN=C(c3c(C)[nH]c4ccccc34)CS2)c1	0	36*	13	i	104	NadD conf=21
Cc1[nH]c2c(ccc3ccccc32)c1C1C(CCN)C1(C)C (configuration not stated)	0	33*	-4	i	96	NadD conf=1
CC(C)C[C@H]1CN([C@@H](Cc2ccc(O)cc2)CN2CCC[C@H]2CN2C(=O)C(=O)NC[C@@H]2Cc2ccccc2)C(=O)C(=O)N1CC1CCCCCC1	0	30*	.	.	.	NadD conf=35
COc1cc(NC(=S)N2CCN(C)CC2)c(OC)cc1Cl	-1	-1	7	i	83
CC1(C)NC(=O)N(CC(=O)OCC(=O)Nc2c(Br)cc([N+](=O)[O-])cc2Br)C1=O	0	2	.	.	98
NNC(=O)c1[nH]c2ccc([N+](=O)[O-])cc2c1-c1ccccc1	-1	4	11	i	100
COc1ccc(/C=C/C(=O)NC(=S)Nc2ccc(S(=O)(=O)Nc3cc(OC)ncn3)cc2)cc1	0	54*	.	.	.	NadD conf=35
COCCNC(=O)Nc1ccc2c(c1)N(C)C(=O)c1ccccc1S2	0	-7	3	i	103
CCC(CC)C(=O)c1c[nH]c(C(=O)NCc2ccccc2)c1	1	-10	7	i	94
COc1cc(OC)c2c(c1)OC(=O)CC2c1ccc2c(c1)OCO2 (configuration not stated)	0	-3	.	.	93
Cc1ccc(C)c(N(C(=O)Cn2nnc3ccccc32)C(C(=O)NCc2ccco2)c2ccncc2)c1 (configuration not stated)	-1	-4	-5	i	94
O=C(N/N=C/c1ccccn1)c1[nH]c2ccc([N+](=O)[O-])cc2c1-c1ccccc1	0	67*	14	i	81	NadD conf=38
CCCN1CCN(C(=O)Cn2ncc3c([nH]c4ccc(C)cc43)c2=O)CC1	-1	-8	-7	i	102
C/C(CCC12CC3CC(CC(C3)C1)C2)=N\NC(N)=S	0	34*	0	i	102	NadD conf=44
CCCSc1nnc(CN2CCOCC2)n1C	0	1	1	i	95
O=C(c1ccoc1)N1CCN(c2cc(-c3cccc(F)c3)nc3cc(-c4cccc(Cl)c4)nn23)CC1	-1	45*	.	.	99	NadD conf=6
Cc1ccc(-c2nc3ccccc3[nH]2)cc1NC(=O)c1sc2cc(Cl)ccc2c1Cl	-1	29*	19	i	121	NadD conf=12
COc1ccc(Nc2nnc(SC(C(=O)Nc3cc(C)ccc3C)c3ccccc3)s2)cc1 (configuration not stated)	0	23	33	i	81
